An excerpt weighted towards active compounds, which were near 5.9% of everything screened.
KDM4C inh: KDM4C (human) demethylase inhibition; Q9H3R0; GST-KDM4C 2-372, H3K9me3 peptide, LANCE TR-FRET; inhibition, % at 12.5 µM; 0.15% of 96,000 active;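 active = mean replicate inhibition above about 25%, with at least 55% of replicates also reaching it, limit read from the data, passing the limit was not always enough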
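System: N-terminal GST-fused human GASC-1 (KDM4C) fragment, residues 2-372 / Amount: 10 nM GST-KDM4C in enzyme reaction / Also added: H3K9me3 peptide with Fe(II)/2OG / Times: 30 min demethylation and 1 h detection at room temperature / Signal: LANCE TR-FRET / Read-out basis: Fall in 671/618 emission ratio as inhibition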
IDH1 mut inh: IDH1 R132H (human) inhibition | O75874 | IDH1 R132H reductase, diaphorase/resazurin fluorescence, 60 min | inhibition, % at 10 µM | 0.18% of 70,000 active | AID 624101; in the data active = inhibition above about 34%;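 also: 0% = DMSO and 100% = no enzyme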
Target sequence (O75874 whole entry R132H): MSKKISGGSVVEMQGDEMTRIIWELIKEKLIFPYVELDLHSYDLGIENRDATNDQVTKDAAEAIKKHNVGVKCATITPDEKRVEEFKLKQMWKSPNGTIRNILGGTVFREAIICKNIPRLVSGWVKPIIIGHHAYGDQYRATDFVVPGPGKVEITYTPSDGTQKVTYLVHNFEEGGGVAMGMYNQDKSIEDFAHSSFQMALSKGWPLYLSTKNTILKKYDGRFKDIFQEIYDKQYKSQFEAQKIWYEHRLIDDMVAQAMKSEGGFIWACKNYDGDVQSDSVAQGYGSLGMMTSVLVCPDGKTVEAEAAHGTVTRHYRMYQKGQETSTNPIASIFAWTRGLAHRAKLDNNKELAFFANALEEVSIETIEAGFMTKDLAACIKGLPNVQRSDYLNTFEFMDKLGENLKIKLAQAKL
T cruzi growth: T. cruzi proliferation inhibition. T. cruzi beta-gal in NIH3T3, GalScreen luminescence, 90 h. inhibition, % at 8.34 µM. 5.9% of 77,000 active;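 active = mean inhibition above about 93%, with at least 55% of replicates each passing it, limit read from the data, passing the limit was not always enough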
Pf Dd2 inh: inhibitors of Plasmodium falciparum Dd2 growth. AID 1159554. 2.3% of 94,000 active. P. falciparum Dd2 growth, SYBR Green, 72 h; hits give low values. activity change, % at 10 µM; in the data active = activity change below about -80%
* = called active by the depositor; / = no result given.

SMILES	KDM4C inh	IDH1 mut inh	T cruzi growth	Pf Dd2 inh
Cc1ccc(-c2ccc3c(c2)O[C@H](CN(C)CC2CC2)[C@H](C)CN([C@@H](C)CO)S3(=O)=O)cc1	-2	0	-17	-48
C[C@H]1CN([C@@H](C)CO)C(=O)Cc2cc(NS(C)(=O)=O)ccc2O[C@@H]1CN(C)Cc1ccccc1	2	7	39	-21
C[C@H](CO)N1C[C@H](C)[C@H](CN(C)CC2CC2)Oc2ccc(NC(=O)Nc3ccccc3)cc2CC1=O	-3	1	-27	-89*
COc1ccc(S(=O)(=O)N(C)C[C@@H]2Oc3ccc(NC(=O)CCCCCC(=O)Nc4ccccc4N)cc3CC(=O)N([C@@H](C)CO)C[C@@H]2C)cc1	-1	4	30	-92*
CC(C)C#Cc1ccc2c(c1)O[C@H](CN(C)C(=O)c1ccccc1)[C@@H](C)CN([C@@H](C)CO)S2(=O)=O	-1	-1	85	-61
CCCC(=O)N1CCC2(CC1)CN(Cc1ccc(Cl)cc1)[C@H](CO)c1[nH]c3cc(OC)ccc3c12	-1	/	/	-85*
O=C(C1CCCC1)N1CC(=O)N2[C@H](C1)[C@@H](c1ccc(C#CCc3ccccc3)cc1)[C@@H]2CO	1	/	/	-89*
C/C=C/c1ccc([C@H]2[C@@H](CO)N[C@@H]2CNC(=O)C2CCC2)cc1	2	/	/	-17
C[C@@H]1CCCCO[C@H](CN(C)Cc2ccc(C(=O)Nc3ccccc3N)cc2)[C@@H](C)CN([C@H](C)CO)C(=O)c2cc(NS(=O)(=O)c3ccc(Cl)cc3)ccc2O1	10	/	89	-82*
C[C@@H]1CN([C@@H](C)CO)C(=O)c2cccc(NC(=O)CCCCCC(=O)Nc3ccccc3N)c2O[C@@H]1CN(C)Cc1ccc(C(F)(F)F)cc1	-1	/	94	-92*
C[C@H](CO)N1C[C@H](C)[C@H](CN(C)C(=O)CN2CCOCC2)Oc2ncc(C#C[C@@H](C)O)cc2C1=O	1	-3	97	32
COc1cccc(S(=O)(=O)N(C)C[C@H]2OCc3ccccc3-c3c(n(C)c4ccccc34)C(=O)N([C@@H](C)CO)C[C@@H]2C)c1	-11	/	35	-83*
C[C@@H]1CN([C@H](C)CO)C(=O)c2cc(NC(=O)c3ccccc3)ccc2O[C@@H](C)CCCCO[C@@H]1CN(C)Cc1ccncc1	1	2	59	-30
N#C[C@H]1[C@@H](c2ccc(C3=CCCC3)cc2)[C@@H](CO)N1C(=O)NC1CCCCC1	0	/	/	-27
C[C@H](CO)N1C[C@H](C)[C@H](CN(C)Cc2ccc(C(F)(F)F)cc2)Oc2ccc(NC(=O)Cc3cn(C)c4ccccc34)cc2C1=O	-1	-2	101	-26
C[C@@H]1CCCCO[C@H](CN(C)C(=O)Nc2ccc(C(F)(F)F)cc2)[C@H](C)CN([C@H](C)CO)C(=O)c2cc(NS(=O)(=O)c3ccccc3)ccc2O1	0	/	98	-86*
CC(C)C(=O)Nc1ccc2c(c1)C(=O)N(C)[C@@H]1CC[C@@H](CC(=O)NCCCN(C)C)O[C@H]1CO2	1	/	3	-14
Cc1noc(C)c1S(=O)(=O)Nc1ccc2c(c1)C(=O)N([C@H](C)CO)C[C@@H](C)[C@@H](CN(C)C(=O)Nc1ccc(F)cc1)OCCCC[C@@H](C)O2	1	/	81	-85*
CC(C)CC#Cc1ccc2c(c1)O[C@H](CN(C)S(C)(=O)=O)[C@@H](C)CN([C@H](C)CO)S2(=O)=O	10	0	46	-1
COc1ccccc1CNC(=O)C[C@H]1C[C@H]2c3cc(NC(=O)C4CCOCC4)ccc3O[C@H]2[C@H](CO)O1	-3	0	38	28
C[C@@H]1CCCCO[C@@H](CN(C)C(=O)Nc2cccc3ccccc23)[C@H](C)CN([C@@H](C)CO)C(=O)c2cc(NC(=O)Cc3ccccc3)ccc2O1	-5	2	95	-81*
CC(=O)N1[C@H](CO)[C@@H](c2ccccc2)[C@H]1CN(C)C(=O)CN1CCOCC1	2	/	21	23
COc1ccc2c3c([nH]c2c1)[C@H](CO)N(Cc1ccncc1)CC31CCN(Cc2ccc(-c3ccccn3)cc2)CC1	0	/	/	-89*
COc1ccc(S(=O)(=O)N(C)C[C@@H]2OCCCC[C@@H](C)Oc3ccc(NC(=O)Nc4ccc5c(c4)OCO5)cc3C(=O)N([C@H](C)CO)C[C@@H]2C)cc1	6	/	37	-84*
CCC(=O)N1C[C@H]2[C@@H](c3ccccc31)[C@@H](CO)N2C(=O)CC	-1	/	60	-21
SMILES	KDM4C inh	IDH1 mut inh	T cruzi growth	Pf Dd2 inh
Cc1ccccc1-c1ccc([C@@H]2[C@@H](CO)N3CCCCN(C(=O)Nc4ccc(F)cc4)C[C@@H]23)cc1	-1	/	93	-13
CCC(=O)Nc1ccc2c(c1)C(=O)N(C)C[C@@H](OC)[C@H](C)CN(C(C)=O)[C@@H](C)CO2	1	/	/	-19
C[C@H](CO)N1C[C@H](C)[C@@H](CN(C)Cc2ccccn2)Oc2ncc(C#CC3(O)CCCC3)cc2C1=O	41*	2	19	32
C[C@@H]1CCCCO[C@@H](CN(C)Cc2ccc(C(F)(F)F)cc2)[C@@H](C)CN([C@H](C)CO)C(=O)c2cc(NS(=O)(=O)c3cccs3)ccc2O1	0	/	81	-22
COc1ccc(CN2C[C@@H](C)[C@H](OC)CN(C)C(=O)c3cc(NC(=O)c4nc5ccccc5s4)ccc3OC[C@H]2C)cc1	-1	0	/	-86*
C[C@@H]1CN([C@@H](C)CO)C(=O)c2cc(NC(=O)Nc3ccc(F)cc3)ccc2O[C@@H]1CN(C)Cc1ccc(C(=O)Nc2ccccc2N)cc1	0	0	/	-84*
C[C@H](CO)N1C[C@H](C)[C@@H](CN(C)C(=O)Cc2cccnc2)Oc2cc(C#Cc3ccccc3F)ccc2S1(=O)=O	5	/	/	-84*
O=C(Cc1ccccc1)N1CC(=O)N2[C@H](CO)[C@H](c3ccc(C#Cc4ccccc4)cc3)[C@H]2C1	0	/	/	-84*
CCOc1cc(/C=N/NC(=O)c2ccccc2O)ccc1O	/	0	/	/
N#Cc1ccc(-c2ccc([C@@H]3[C@@H]4CN(C(=O)Nc5ccc6c(c5)OCO6)C[C@H]3N4)cc2)cc1	1	/	/	-87*
C[C@H](CO)N1C[C@H](C)[C@H](CN(C)C(=O)Nc2ccc3c(c2)OCO3)OCc2ccccc2-c2c(n(C)c3ccccc23)C1=O	2	-2	92	-85*
C[C@@H]1CN([C@@H](C)CO)C(=O)c2cccc(NS(=O)(=O)c3ccc(F)cc3)c2O[C@@H]1CN(C)Cc1ccc(C(=O)Nc2ccccc2N)cc1	1	/	79	-90*
Cc1noc(C)c1S(=O)(=O)Nc1ccc2c(c1)C(=O)N([C@H](C)CO)C[C@H](C)[C@H](CN(C)Cc1ccc(C(=O)Nc3ccccc3N)cc1)OCCCC[C@@H](C)O2	21	/	/	-86*
C[C@H](CO)N1C[C@H](C)[C@@H](CN(C)Cc2ccc3c(c2)OCO3)Oc2ccc(NS(=O)(=O)c3ccccc3)cc2C1=O	0	-2	-3	30
C[C@H](CO)N1C[C@H](C)[C@H](CN(C)C(=O)c2cccc(F)c2)Oc2cc(-c3cccc(F)c3)ccc2S1(=O)=O	-2	0	44	-37
C[C@@H]1CN([C@H](C)CO)C(=O)c2cc(NS(=O)(=O)c3ccccc3)ccc2O[C@@H](C)CCCCO[C@H]1CN(C)C(=O)Nc1ccc(F)cc1	1	-1	74	-80
COc1ccc(C#Cc2ccc3c(c2)[C@@H]2[C@@H](CCN2C(=O)C2CC2)[C@H](CO)N3)cc1	-2	/	/	-89*
COc1ccc(NC(=O)N(C)C[C@H]2OCCCC[C@H](C)Oc3ccc(NC(=O)c4ccccc4)cc3C(=O)N([C@@H](C)CO)C[C@H]2C)cc1	-1	1	/	-89*

Screens as filed in PubChem BioAssay.
